Reference: PMC9082424 (RSC Advances, 2018)

What was measured:
α-glucosidase [1] = biological target: T1, α-glucosidase (Saccharomyces cerevisiae, UniProt P53341); assay: α-Glucosidase inhibitory assay in vitro; type: biochemical; settings: for α-Glucosidase inhibitory activity (in words): up to the highest tested concentration
α-glucosidase [2] = biological target: T1, α-glucosidase; assay: Steady-state kinetic analysis of α-glucosidase inhibition; type: biochemical
Procedure, shortened: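 Yeast α-glucosidase (final 0.025 U mL−1, in 75 mM phosphate buffer pH 7.4) premixed with test compound at several concentrations for 10 min at 37 °C. 4-NPGP (50–200 μM) added to start the reaction. 4-Nitrophenol followed at 405 nm every 30 s for 10 min, with initial velocity taken as ΔA per min. Analysed by Lineweaver–Burk plots. Ki came from secondary plots of slopes, and Ki′ from secondary plots of apparent 1/Vmax, against inhibitor concentration. Three independent experiments.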

T1 sequence (P53341 whole entry): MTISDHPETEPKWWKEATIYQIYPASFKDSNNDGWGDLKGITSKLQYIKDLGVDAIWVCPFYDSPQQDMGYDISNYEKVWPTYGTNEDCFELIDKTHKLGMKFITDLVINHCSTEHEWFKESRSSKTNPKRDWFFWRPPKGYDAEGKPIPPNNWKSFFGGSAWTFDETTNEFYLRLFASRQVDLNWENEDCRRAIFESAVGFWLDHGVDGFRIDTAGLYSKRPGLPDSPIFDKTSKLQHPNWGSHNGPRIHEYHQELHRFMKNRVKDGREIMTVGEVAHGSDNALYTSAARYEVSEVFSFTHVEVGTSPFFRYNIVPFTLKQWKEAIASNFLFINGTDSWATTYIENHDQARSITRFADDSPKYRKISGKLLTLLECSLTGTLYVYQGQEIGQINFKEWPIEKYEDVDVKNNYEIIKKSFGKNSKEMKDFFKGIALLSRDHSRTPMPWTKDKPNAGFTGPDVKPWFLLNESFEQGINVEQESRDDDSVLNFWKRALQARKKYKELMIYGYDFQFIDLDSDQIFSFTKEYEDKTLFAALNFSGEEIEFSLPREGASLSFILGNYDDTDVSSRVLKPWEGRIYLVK

Row | SMILES | IC50 (α-glucosidase [1]) [µM] | α-Glucosidase inhibitory activity (in words) (α-glucosidase [1]) | Ki (α-glucosidase [2]) [µM] | Inhibition mode (α-glucosidase [2]; with respect to substrate 4-NPGP (50–200 μM))
1 | O=C(/C=C/c1ccc(O)c2c1[C@H](C(=O)O)[C@@H](c1ccc(O)c(O)c1)O2)O[C@H](Cc1ccc(O)c(O)c1)C(=O)O [LA, lithospermic acid] | > 100 | weak inhibitory effect |  | 
2 | CC(C)C1=Cc2ccc3c(c2C(=O)C1=O)CCCC3(C)C [MT, miltirone] | > 100 |  |  | 
3 | O=C(/C=C/c1ccc(O)c(O)c1)O[C@H](Cc1ccc(O)c(O)c1)C(=O)O [RA, rosmarinic acid] | > 200 |  |  | 
4 | Cc1coc2c1C(=O)C(=O)c1c-2ccc2c1CCCC2(C)C [TS-IIA, tanshinone IIA] | > 100 |  |  | 
5 | Cc1coc2c1C(=O)C(=O)c1c-2ccc2c1CCCC2(C)CO (stereo not shown) [TS-IIB, tanshinone IIB] | > 100 | weak inhibitory activity |  | 
6 | C[C@H]1[C@H](C)CC[C@]2(C(=O)O)CC[C@]3(C)C(=CC[C@@H]4[C@@]5(C)CC[C@H](O)C(C)(C)[C@@H]5CC[C@]43C)[C@H]12 [UA, ursolic acid] |  | weak inhibitory activity |  | 

Further lines, results first:

Row | IC50 (α-glucosidase [1]) [µM] | α-Glucosidase inhibitory activity (in words) (α-glucosidase [1]) | Ki (α-glucosidase [2]) [µM] | Inhibition mode (α-glucosidase [2]; with respect to substrate 4-NPGP (50–200 μM)) | SMILES
7 | > 100 |  |  |  | O=C(O)/C=C/c1ccc(O)c(O)c1 [CA, caffeic acid]
8 | > 100 |  |  |  | C[C@H]1COC2=C1C(=O)C(=O)c1c2ccc2c1CCCC2(C)C [CTS, cryptotanshinone]
9 | 19.3 ± 0.89 |  | 21.2 | competitive inhibition | O=C(/C=C/c1ccc(O)c(O)c1/C=C/c1ccc(O)c(O)c1)O[C@H](Cc1ccc(O)c(O)c1)C(=O)O [SAA, salvianolic acid A]
